Assay results taken from ChEMBL document CHEMBL1817569, “Synthesis, antifungal activity and QSAR study of 2-arylhydroxynitroindoles” (Eur J Med Chem, 2011).
In brackets after ≈: the same amount, converted by molar mass.

What was measured:
Sclerotinia sclerotiorum [1] = test: Fungicidal activity against Sclerotinia sclerotiorum assessed as mycelium growth inhibition at 30 ug/mL after 72 hrs; format: functional; conditions: read-out: GI
How it was run: (§1)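 Radial mycelial growth test on potato-saccharose agar mixed with compound at a single concentration. Plates are inoculated with inverted 3-mm fungus-coated discs and incubated at 25 °C. Colony diameter (mm) is read at 72 h against medium without sample. Inhibition I = [(DC − DT)/DC] × 100%. Three replicates.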

Venturia inaequalis [2] = test: Fungicidal activity against Venturia inaequalis assessed as mycelium growth inhibition at 30 ug/mL after 72 hrs; format: functional; conditions: read-out: GI; how it was run: as §1
Fusarium oxysporum [3] = test: Fungicidal activity against Fusarium oxysporum assessed as mycelium growth inhibition at 30 ug/mL after 72 hrs; format: functional; conditions: read-out: GI; how it was run: as §1
Fusarium verticillioides [4] = test: Fungicidal activity against Fusarium moniliforme assessed as mycelium growth inhibition at 30 ug/mL after 72 hrs; format: functional; conditions: read-out: GI; how it was run: as §1
Bipolaris sorokiniana [5] = test: Fungicidal activity against Bipolaris sorokiniana assessed as mycelium growth inhibition at 30 ug/mL after 72 hrs; format: functional; conditions: read-out: GI; how it was run: as §1
Rhizoctonia solani [6] = test: Fungicidal activity against Rhizoctonia solani assessed as mycelium growth inhibition at 30 ug/mL after 72 hrs; format: functional; conditions: read-out: GI; how it was run: as §1
Bipolaris sorokiniana [7] = test: Fungicidal activity against Bipolaris sorokiniana assessed as mycelium growth inhibition after 72 hrs; format: functional, organism-based
How it was run: (§2)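 EC50 from radial mycelial growth on potato-saccharose agar over a 1–100 concentration range. Inverted 3-mm fungus-coated discs are placed on the agar and incubated at 25 °C. Colony diameter (mm) is measured at 72 h, with plain medium as blank. Percent inhibition = (DC − DT)/DC × 100. Triplicate tests.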

Sclerotinia sclerotiorum [8] = test: Fungicidal activity against Sclerotinia sclerotiorum assessed as mycelium growth inhibition after 72 hrs; format: functional, organism-based; how it was run: as §2
Fusarium oxysporum [9] = test: Fungicidal activity against Fusarium oxysporum assessed as mycelium growth inhibition after 72 hrs; format: functional, organism-based; how it was run: as §2
Fusarium verticillioides [10] = test: Fungicidal activity against Fusarium moniliforme assessed as mycelium growth inhibition after 72 hrs; format: functional, organism-based; how it was run: as §2
Venturia inaequalis [11] = test: Fungicidal activity against Venturia inaequalis assessed as mycelium growth inhibition after 72 hrs; format: functional, organism-based; how it was run: as §2
Rhizoctonia solani [12] = test: Fungicidal activity against Rhizoctonia solani assessed as mycelium growth inhibition after 72 hrs; format: functional, organism-based; how it was run: as §2

Row | SMILES | inhibition of growth at 30 µg/mL (Sclerotinia sclerotiorum [1]) [%] | inhibition of growth at 30 µg/mL (Venturia inaequalis [2]) [%] | inhibition of growth at 30 µg/mL (Fusarium oxysporum [3]) [%] | inhibition of growth at 30 µg/mL (Fusarium verticillioides [4]) [%] | inhibition of growth at 30 µg/mL (Bipolaris sorokiniana [5]) [%] | inhibition of growth at 30 µg/mL (Rhizoctonia solani [6]) [%] | EC50 (Bipolaris sorokiniana [7]) [µg/mL] | EC50 (Sclerotinia sclerotiorum [8]) [µg/mL] | EC50 (Fusarium oxysporum [9]) [µg/mL] | EC50 (Fusarium verticillioides [10]) [µg/mL] | EC50 (Venturia inaequalis [11]) [µg/mL] | EC50 (Rhizoctonia solani [12]) [µg/mL]
1 | COc1cc([N+](=O)[O-])cc2[nH]c(-c3ccccc3)c(C)c12 | 5 | 2 | 11 | 7 | 7 | 13 |  |  |  |  |  | 
2 | CC(C)(C)C(=O)C(Oc1ccc(Cl)cc1)n1cncn1 (centres undefined) [TRIADIMEFON] | 47 | 42 | 60 | 79 | 71 | 66 | 11 (≈ 37.4 µM) | 6.18 (≈ 21 µM) | 3.25 (≈ 11.1 µM) | 2.41 (≈ 8.2 µM) | 20 (≈ 68.1 µM) | 20.6 (≈ 70.1 µM)
3 | Cc1c(-c2ccccc2)[nH]c2cc([N+](=O)[O-])cc(O)c12 | 100 | 93 | 87 | 100 | 89 | 100 | 13 (≈ 48.5 µM) | 8.65 (≈ 32.2 µM) | 18 (≈ 67.1 µM) | 3.48 (≈ 13 µM) | 15.4 (≈ 57.4 µM) | 5.86 (≈ 21.8 µM)
4 | Cc1c(-c2ccccc2)[nH]c2c([N+](=O)[O-])cc(O)cc12 | 51 | 41 | 34 | 54 | 83 | 91 |  |  |  |  |  | 
5 | O=[N+]([O-])c1cc(O)c2cc(-c3ccccc3Cl)[nH]c2c1 | 100 | 44 | 88 | 100 | 100 | 100 |  |  |  |  |  | 
6 | O=[N+]([O-])c1cc(O)c2cc(-c3ccc(F)cc3)[nH]c2c1 | 48 | 60 | 58 | 73 | 35 | 96 |  |  |  |  |  | 
7 | Cc1c(-c2ccccc2)[nH]c2c(O)ccc([N+](=O)[O-])c12 | 54 | 65 | 91 | 88 | 87 | 100 |  |  |  |  |  | 
8 | O=[N+]([O-])c1cc(O)c2cc(-c3ccc(Br)cc3)[nH]c2c1 | 14 | 15 | 12 | 21 | 5 | 11 |  |  |  |  |  | 
9 | Nc1cc([N+](=O)[O-])c2cc(-c3ccccc3)oc2c1 | 7 | 16 | 9 | 5 | 3 | 3 |  |  |  |  |  | 
10 | O=[N+]([O-])c1cc(O)c2cc(-c3ccccc3)n(Cc3ccc(Cl)cc3)c2c1 | 2 | 12 | 27 | 18 | 11 | 34 |  |  |  |  |  | 
11 | Cc1c(-c2ccccc2)[nH]c2c(O)cc([N+](=O)[O-])cc12 | 94 | 48 | 63 | 71 | 95 | 89 |  |  |  |  |  | 
12 | O=[N+]([O-])c1cc(O)c2c(CCn3cncn3)c(-c3ccc(F)cc3)[nH]c2c1 | 17 | 2 | 28 | 30 | 52 | 31 |  |  |  |  |  | 
13 | O=[N+]([O-])c1cc(O)c2cc(-c3ccccc3)[nH]c2c1 | 100 | 89 | 88 | 100 | 100 | 100 | 26.6 (≈ 105 µM) | 17.2 (≈ 67.7 µM) | 21.5 (≈ 84.6 µM) | 6.84 (≈ 26.9 µM) | 16.9 (≈ 66.5 µM) | 11.2 (≈ 44.1 µM)
14 | O=[N+]([O-])c1cc(O)c2cc(-c3ccc(Cl)cc3Cl)[nH]c2c1 | 29 | 26 | 25 | 54 | 22 | 36 |  |  |  |  |  | 
15 | COc1cc([N+](=O)[O-])cc2c1cc(-c1ccccc1)n2C | 8 | 21 | 7 | 23 | 7 | 7 |  |  |  |  |  | 
16 | O=[N+]([O-])c1cc(O)c2cc(-c3ccc(O)cc3)[nH]c2c1 | 19 | 20 | 27 | 39 | 18 | 38 |  |  |  |  |  | 
17 | Cn1c(-c2ccccc2)cc2c(O)cc([N+](=O)[O-])cc21 | 23 | 46 | 56 | 51 | 77 | 77 |  |  |  |  |  | 
18 | O=[N+]([O-])c1cc(O)c2cc(-c3ccc(C(F)(F)F)cc3)[nH]c2c1 | 70 | 53 | 71 | 84 | 74 | 82 |  |  |  |  |  | 
19 | COc1cc([N+](=O)[O-])cc2c1c(C)c(-c1ccccc1)n2C | 0 | 12 | 8 | 8 | 12 | 4 |  |  |  |  |  | 
20 | COc1ccccc1-c1cc2c(O)cc([N+](=O)[O-])cc2[nH]1 | 20 | 26 | 15 | 36 | 20 | 8 |  |  |  |  |  | 
21 | Cc1c(-c2ccccc2)[nH]c2c([N+](=O)[O-])ccc(O)c12 | 51 | 70 | 73 | 84 | 83 | 100 |  |  |  |  |  | 
